Experimental data: ChEMBL document CHEMBL1144581, “alpha-Amino acid derivatives as proton pump inhibitors and potent anti-ulcer agents” (2007)
The source made the active and inactive calls. The calls are words filed in the database; no cut-off is given here.

Tests used:
[1] = species: Rattus norvegicus; assay: Antisecretory activity in rat pylorus ligation-induced ulcer model determined by ratio of free acidity inhibition in drug treated to untreated control; assay type: functional
How it was run: (§1)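 Sprague Dawley rats (130-150 g) fasted 24 h with water ad libitum; pylorus ligated through a midline incision under ether anesthesia. Dosing oral, 1 h before ligation. Gastric juice free and total acidity titrated against 0.01 N NaOH, with Topfer's reagent and phenolphthalein as indicators. Values expressed as ratio of percent inhibition, treated vs control group.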

[2] = species: Rattus norvegicus; assay: Antisecretory activity in rat pylorus ligation-induced ulcer model determined by ratio of total acidity inhibition in drug treated to untreated control; assay type: functional; how it was run: as §1
[3] = species: Rattus norvegicus; assay: Inhibition of gastric H+/K(+)-ATPase activity in Sprague-Dawley rat microsomal vesicles at 10 umol; assay type: microsomes; conditions: Stomach, Microsome
How it was run: (§2)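 Rat gastric microsomes were prepared by density gradient and differential centrifugation. The medium held 40 mM Tris-HCl pH 7.4, 2 mM MgCl2, 10 mM KCl (water for blank) and […] vesicular protein. Compound was preincubated 30 min at 37 °C. Tris-ATP at 0.3, 1.0 or 3 mM was then added for 20 min and stopped with chilled 10% TCA. Released Pi was read at 530 nm; % inhibition vs control.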

[4] = species: Rattus norvegicus; assay: Inhibition of gastric H+/K(+)-ATPase activity in Sprague-Dawley rat microsomal vesicles at 30 uM in presence of 0.3 mM of ATP; assay type: microsomes; conditions: Stomach, Microsome; how it was run: as §2
[5] = species: Rattus norvegicus; assay: Inhibition of p-NPPase in Sprague-Dawley rat microsomal vesicles at 100 uM in presence of 5.0 mM of p-NPP; assay type: microsomes; conditions: Microsome
How it was run: (§3)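 Rat gastric microsomes were assayed in 10 mM PIPES/Tris pH 7.0 with 5 mM KCl. Compound was preincubated 30 min at 37 °C. p-NPP at 1.0, 3.0 or 5.0 mM was added and incubated 20 min at 37 °C, then stopped with 0.5 N NaOH. p-Nitrophenol release was read at 410 nm; % inhibition vs control.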

[6] = species: Rattus norvegicus; assay: Inhibition of gastric H+/K(+)-ATPase activity in Sprague-Dawley rat microsomal vesicles at 3 uM in presence of 0.3 mM of ATP; assay type: microsomes; conditions: Stomach, Microsome; how it was run: as §2
[7] = species: Rattus norvegicus; assay: Inhibition of gastric H+/K(+)-ATPase activity in Sprague-Dawley rat microsomal vesicles at 100 uM in presence of 0.3 mM of ATP; assay type: microsomes; conditions: Stomach, Microsome; how it was run: as §2
[8] = species: Rattus norvegicus; assay: Inhibition of p-NPPase in Sprague-Dawley rat microsomal vesicles at 100 uM in presence of 1.0 mM of p-NPP; assay type: microsomes; conditions: Microsome; how it was run: as §3
[9] = species: Rattus norvegicus; assay: Inhibition of p-NPPase in Sprague-Dawley rat microsomal vesicles at 10 uM in presence of 1.0 mM of p-NPP; assay type: microsomes; conditions: Microsome; how it was run: as §3
[10] = species: Rattus norvegicus; assay: Inhibition of p-NPPase in Sprague-Dawley rat microsomal vesicles at 3 uM in presence of 1.0 mM of p-NPP; assay type: microsomes; conditions: Microsome; how it was run: as §3
[11] = test system: Rattus norvegicus; assay: Antisecretory activity in rat pylorus ligation-induced ulcer model assessed as inhibition of total acidity of gastric juice at 20 mg/kg; assay type: functional, organism-based; parameters: dose 20 mg/kg; how it was run: as §1
[12] = species: Rattus norvegicus; assay: Inhibition of p-NPPase in Sprague-Dawley rat microsomal vesicles at 3 uM in presence of 3.0 mM of p-NPP; assay type: microsomes; conditions: Microsome; how it was run: as §3
[13] = species: Rattus norvegicus; assay: Inhibition of p-NPPase in Sprague-Dawley rat microsomal vesicles at 1000 uM in presence of 1.0 mM of p-NPP; assay type: microsomes; conditions: Microsome; how it was run: as §3
[14] = species: Rattus norvegicus; assay: Inhibition of p-NPPase in Sprague-Dawley rat microsomal vesicles at 10 uM in presence of 3.0 mM of p-NPP; assay type: microsomes; conditions: Microsome; how it was run: as §3
[15] = species: Rattus norvegicus; assay: Inhibition of gastric H+/K(+)-ATPase activity in Sprague-Dawley rat microsomal vesicles at 100 uM in presence of 1.0 mM of ATP; assay type: microsomes; conditions: Stomach, Microsome; how it was run: as §2
[16] = species: Rattus norvegicus; assay: Inhibition of p-NPPase in Sprague-Dawley rat microsomal vesicles at 30 uM in presence of 3.0 mM of p-NPP; assay type: microsomes; conditions: Microsome; how it was run: as §3
[17] = species: Rattus norvegicus; assay: Inhibition of gastric H+/K(+)-ATPase activity in Sprague-Dawley rat microsomal vesicles at 1000 uM in presence of 3.0 mM of ATP; assay type: microsomes; conditions: Stomach, Microsome; how it was run: as §2
[18] = species: Rattus norvegicus; assay: Inhibition of gastric H+/K(+)-ATPase activity in Sprague-Dawley rat microsomal vesicles at 10 uM in presence of 0.3 mM of ATP; assay type: microsomes; conditions: Stomach, Microsome; how it was run: as §2
[19] = species: Rattus norvegicus; assay: Inhibition of gastric H+/K(+)-ATPase activity in Sprague-Dawley rat microsomal vesicles at 30 uM in presence of 3.0 mM of ATP; assay type: microsomes; conditions: Stomach, Microsome; how it was run: as §2
[20] = species: Rattus norvegicus; assay: Inhibition of gastric H+/K(+)-ATPase activity in Sprague-Dawley rat microsomal vesicles at 10 uM in presence of 1.0 mM of ATP; assay type: microsomes; conditions: Stomach, Microsome; how it was run: as §2
[21] = species: Rattus norvegicus; assay: Inhibition of gastric H+/K(+)-ATPase activity in Sprague-Dawley rat microsomal vesicles at 10 uM in presence of 3.0 mM of ATP; assay type: microsomes; conditions: Stomach, Microsome; how it was run: as §2
[22] = species: Rattus norvegicus; assay: Inhibition of p-NPPase in Sprague-Dawley rat microsomal vesicles at 1000 uM in presence of 3.0 mM of p-NPP; assay type: microsomes; conditions: Microsome; how it was run: as §3
[23] = species: Rattus norvegicus; assay: Inhibition of gastric H+/K(+)-ATPase activity in Sprague-Dawley rat microsomal vesicles at 300 uM in presence of 3.0 mM of ATP; assay type: microsomes; conditions: Stomach, Microsome; how it was run: as §2
[24] = species: Rattus norvegicus; assay: Inhibition of p-NPPase in Sprague-Dawley rat microsomal vesicles at 300 uM in presence of 1.0 mM of p-NPP; assay type: microsomes; conditions: Microsome; how it was run: as §3
[25] = species: Rattus norvegicus; assay: Inhibition of gastric H+/K(+)-ATPase activity in Sprague-Dawley rat microsomal vesicles at 300 uM in presence of 0.3 mM of ATP; assay type: microsomes; conditions: Stomach, Microsome; how it was run: as §2
[26] = species: Rattus norvegicus; assay: Inhibition of gastric H+/K(+)-ATPase activity in Sprague-Dawley rat microsomal vesicles at 1000 uM in presence of 1.0 mM of ATP; assay type: microsomes; conditions: Stomach, Microsome; how it was run: as §2
[27] = species: Rattus norvegicus; assay: Inhibition of gastric H+/K(+)-ATPase activity in Sprague-Dawley rat microsomal vesicles at 300 uM in presence of 1.0 mM of ATP; assay type: microsomes; conditions: Stomach, Microsome; how it was run: as §2
[28] = species: Rattus norvegicus; assay: Inhibition of gastric H+/K(+)-ATPase activity in Sprague-Dawley rat microsomal vesicles at 3 uM in presence of 3.0 mM of ATP; assay type: microsomes; conditions: Stomach, Microsome; how it was run: as §2
[29] = species: Rattus norvegicus; assay: Inhibition of p-NPPase in Sprague-Dawley rat microsomal vesicles at 100 uM in presence of 3.0 mM of p-NPP; assay type: microsomes; conditions: Microsome; how it was run: as §3
[30] = species: Rattus norvegicus; assay: Inhibition of p-NPPase in Sprague-Dawley rat microsomal vesicles at 10 uM in presence of 5.0 mM of p-NPP; assay type: microsomes; conditions: Microsome; how it was run: as §3
[31] = species: Rattus norvegicus; assay: Inhibition of gastric H+/K(+)-ATPase activity in Sprague-Dawley rat microsomal vesicles at 1000 uM in presence of 0.3 mM of ATP; assay type: microsomes; conditions: Stomach, Microsome; how it was run: as §2
[32] = species: Rattus norvegicus; assay: Inhibition of gastric H+/K(+)-ATPase activity in Sprague-Dawley rat microsomal vesicles at 3 uM in presence of 1.0 mM of ATP; assay type: microsomes; conditions: Stomach, Microsome; how it was run: as §2
[33] = species: Rattus norvegicus; assay: Inhibition of p-NPPase in Sprague-Dawley rat microsomal vesicles at 30 uM in presence of 1.0 mM of p-NPP; assay type: microsomes; conditions: Microsome; how it was run: as §3
[34] = species: Rattus norvegicus; assay: Inhibition of p-NPPase in Sprague-Dawley rat microsomal vesicles at 300 uM in presence of 3.0 mM of p-NPP; assay type: microsomes; conditions: Microsome; how it was run: as §3
[35] = test system: Rattus norvegicus; assay: Antisecretory activity in rat pylorus ligation-induced ulcer model assessed as inhibition of free acidity of gastric juice at 20 mg/kg; assay type: functional, organism-based; parameters: dose 20 mg/kg; how it was run: as §1
[36] = species: Rattus norvegicus; assay: Inhibition of gastric H+/K(+)-ATPase activity in Sprague-Dawley rat microsomal vesicles at 100 uM in presence of 3.0 mM of ATP; assay type: microsomes; conditions: Stomach, Microsome; how it was run: as §2
[37] = species: Rattus norvegicus; assay: Inhibition of gastric H+/K(+)-ATPase activity in Sprague-Dawley rat microsomal vesicles at 30 uM in presence of 1.0 mM of ATP; assay type: microsomes; conditions: Stomach, Microsome; how it was run: as §2
[38] = species: Rattus norvegicus; assay: Inhibition of p-NPPase in Sprague-Dawley rat microsomal vesicles at 30 uM in presence of 5.0 mM of p-NPP; assay type: microsomes; conditions: Microsome; how it was run: as §3

CC(C)(C)[C@H]1OC(=O)[C@@H]2CCC(=O)N21
Activity [1]: 0.61
Activity [2]: 0.49
inhibition [3]: 92%

CCOC(=O)[C@@H](NC(=O)OCc1ccccc1)C(O)C#C[Si](C)(C)C (some centres undefined)
Activity [1]: 1.01
Activity [2]: 1
inhibition [3]: 10%

O=C1N[C@H](C(=O)O)[C@H](/C=C/c2ccccc2)O1 (relative stereo)
inhibition [4]: 27%
inhibition [5]: 16%
inhibition [6]: 20%
inhibition [7]: 32%
inhibition [8]: 42%
inhibition [9]: 16%
inhibition [10]: 13%
Activity [1]: 0.96
Activity [11]: Active
inhibition [12]: 26%
inhibition [13]: 85%
inhibition [14]: 16%
inhibition [15]: 16%
inhibition [16]: 8%
inhibition [17]: 50%
inhibition [18]: 23%
inhibition [19]: 34%
inhibition [20]: 28%
inhibition [21]: 30%
inhibition [22]: 38%
inhibition [23]: 46%
inhibition [24]: 56%
inhibition [25]: 51%
inhibition [26]: 55%
inhibition [27]: 51%
inhibition [28]: 25%
inhibition [29]: 18%
inhibition [30]: 5%
inhibition [31]: 67%
inhibition [32]: 12%
inhibition [33]: 33%
inhibition [34]: 35%
Activity [35]: Active
Activity [2]: 1.07
inhibition [36]: 28%
inhibition [37]: 12%
inhibition [38]: 13%
inhibition [3]: 59%

CC(C)(C)[C@H]1OC(=O)[C@@]2(C3(O)CCCCC3)CCC(=O)N12
Activity [1]: 0.2
Activity [2]: 0.22
inhibition [3]: 55%

O=C1CC[C@@H](C(=O)O)N1 [PIDOLIC ACID]
Activity [1]: 0.69
Activity [2]: 0.75
inhibition [3]: 67%

CC(C)(C)[C@H]1OC(=O)[C@@]2([C@@H](O)c3ccccc3)CCC(=O)N12
Activity [1]: 0.17
Activity [2]: 0.27
inhibition [3]: 44%

COC(=O)[C@@H]1CCCN1C(=O)/C=C/c1ccccc1
Activity [1]: 0.47
Activity [2]: 0.59
inhibition [3]: 62%

CC(C)N1C(=O)CC[C@H]1C(=O)OC(C)(C)C
Activity [1]: 0.72
Activity [2]: 0.69
inhibition [3]: 52%
